Measured values reported in the M2OR odorant receptor database.

Experiments:
Conditions in all cases: stereoisomer not certain
O2AK2 S99N = tested on: O2AK2 S99N
Method in brief: (§1)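 Each receptor–molecule pair is labelled responsive or non-responsive (inactive) according to whether the original authors judged the measured signal statistically different from baseline. The data were taken from the main text and supplementary material of published papers and checked for typos and inconsistencies. Assay methods differed by source, with transient luciferase assays in mammalian cell lines being common.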

O2T11 = tested on: O2T11
Chain of O2T11 (as listed by the source): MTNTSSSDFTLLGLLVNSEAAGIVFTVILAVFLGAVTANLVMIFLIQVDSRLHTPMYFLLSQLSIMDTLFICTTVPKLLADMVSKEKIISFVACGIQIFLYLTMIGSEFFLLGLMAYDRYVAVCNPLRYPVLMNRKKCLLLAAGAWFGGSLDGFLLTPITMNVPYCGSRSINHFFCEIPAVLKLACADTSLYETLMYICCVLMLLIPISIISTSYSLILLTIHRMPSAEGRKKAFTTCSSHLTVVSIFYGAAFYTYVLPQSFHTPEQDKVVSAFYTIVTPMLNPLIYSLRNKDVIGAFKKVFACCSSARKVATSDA
Method in brief: as §1

O2T27 L36V V134D = tested on: O2T27 L36V V134D
Method in brief: as §1

O2T29 Q24R = tested on: O2T29 Q24R
Chain of O2T29 Q24R (as listed by the source, stated change not applied): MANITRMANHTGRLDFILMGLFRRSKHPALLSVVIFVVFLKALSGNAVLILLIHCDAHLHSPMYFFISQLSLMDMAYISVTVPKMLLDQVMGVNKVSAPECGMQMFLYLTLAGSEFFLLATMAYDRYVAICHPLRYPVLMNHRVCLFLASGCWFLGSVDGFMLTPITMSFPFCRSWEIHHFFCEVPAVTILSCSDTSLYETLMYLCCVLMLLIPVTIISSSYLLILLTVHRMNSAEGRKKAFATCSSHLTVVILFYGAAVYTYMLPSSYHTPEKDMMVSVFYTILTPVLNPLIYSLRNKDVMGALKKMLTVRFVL
Method in brief: as §1

O2T33 A169V = tested on: O2T33 A169V
Chain of O2T33 A169V (as listed by the source, stated change not applied): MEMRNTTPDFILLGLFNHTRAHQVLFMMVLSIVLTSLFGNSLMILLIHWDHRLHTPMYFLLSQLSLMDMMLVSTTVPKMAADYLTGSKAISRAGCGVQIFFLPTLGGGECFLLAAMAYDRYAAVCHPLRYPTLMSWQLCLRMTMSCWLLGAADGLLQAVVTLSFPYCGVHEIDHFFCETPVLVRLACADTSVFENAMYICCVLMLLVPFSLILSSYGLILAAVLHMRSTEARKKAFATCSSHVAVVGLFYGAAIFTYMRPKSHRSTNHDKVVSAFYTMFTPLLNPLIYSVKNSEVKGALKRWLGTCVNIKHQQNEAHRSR
Method in brief: as §1

O2T33 G297E I309L = tested on: O2T33 G297E I309L
Method in brief: as §1

O2T34 Q6P R267P = tested on: O2T34 Q6P R267P
Method in brief: as §1

O2T34 R267P = tested on: O2T34 R267P
Chain of O2T34 R267P (as listed by the source, stated change not applied): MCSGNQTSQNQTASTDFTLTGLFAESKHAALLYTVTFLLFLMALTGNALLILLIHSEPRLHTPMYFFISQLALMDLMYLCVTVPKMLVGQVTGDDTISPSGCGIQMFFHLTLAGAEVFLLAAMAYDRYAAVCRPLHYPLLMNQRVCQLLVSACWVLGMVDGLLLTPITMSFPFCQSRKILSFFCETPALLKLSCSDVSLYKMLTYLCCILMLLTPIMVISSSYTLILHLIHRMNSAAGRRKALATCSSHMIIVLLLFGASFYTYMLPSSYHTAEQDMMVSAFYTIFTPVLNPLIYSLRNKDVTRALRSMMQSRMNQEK
Method in brief: as §1

O4A47 = tested on: O4A47
Chain of O4A47 (as listed by the source): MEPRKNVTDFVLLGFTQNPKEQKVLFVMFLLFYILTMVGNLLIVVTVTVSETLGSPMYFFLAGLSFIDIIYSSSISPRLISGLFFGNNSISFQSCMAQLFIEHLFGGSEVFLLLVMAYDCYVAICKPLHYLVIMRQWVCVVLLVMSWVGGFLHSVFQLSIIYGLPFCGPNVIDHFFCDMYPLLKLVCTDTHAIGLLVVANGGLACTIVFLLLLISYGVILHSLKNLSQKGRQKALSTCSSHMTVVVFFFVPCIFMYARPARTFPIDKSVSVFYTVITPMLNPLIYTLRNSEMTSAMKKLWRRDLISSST
Method in brief: as §1

O4C46 S240F C252Y K288R = tested on: O4C46 S240F C252Y K288R
Method in brief: as §1

O4F15 A272T = tested on: O4F15 A272T
Chain of O4F15 A272T (as listed by the source, stated change not applied): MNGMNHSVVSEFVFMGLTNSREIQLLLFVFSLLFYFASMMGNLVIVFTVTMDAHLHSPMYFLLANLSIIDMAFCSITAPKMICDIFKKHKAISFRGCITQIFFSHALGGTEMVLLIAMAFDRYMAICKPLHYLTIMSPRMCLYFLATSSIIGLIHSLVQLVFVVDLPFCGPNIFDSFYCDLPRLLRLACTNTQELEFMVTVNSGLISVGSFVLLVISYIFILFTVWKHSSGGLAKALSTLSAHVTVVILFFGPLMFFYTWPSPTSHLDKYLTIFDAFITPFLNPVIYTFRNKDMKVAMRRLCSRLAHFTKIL
Method in brief: as §1

O4F15 S149F = tested on: O4F15 S149F
Chain of O4F15 S149F (as listed by the source, stated change not applied): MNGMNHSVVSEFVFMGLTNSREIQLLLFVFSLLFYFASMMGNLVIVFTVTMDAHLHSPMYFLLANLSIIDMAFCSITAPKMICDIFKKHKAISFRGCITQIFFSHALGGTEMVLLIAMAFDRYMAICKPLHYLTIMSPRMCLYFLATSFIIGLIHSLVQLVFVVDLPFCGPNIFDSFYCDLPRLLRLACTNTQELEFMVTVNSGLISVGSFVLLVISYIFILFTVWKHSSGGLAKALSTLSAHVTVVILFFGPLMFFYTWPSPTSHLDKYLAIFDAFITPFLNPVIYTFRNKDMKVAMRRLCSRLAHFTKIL
Method in brief: as §1

O4F17 [1] = tested on: O4F17
Method in brief: as §1
Target sequence in this assay (as listed by the source): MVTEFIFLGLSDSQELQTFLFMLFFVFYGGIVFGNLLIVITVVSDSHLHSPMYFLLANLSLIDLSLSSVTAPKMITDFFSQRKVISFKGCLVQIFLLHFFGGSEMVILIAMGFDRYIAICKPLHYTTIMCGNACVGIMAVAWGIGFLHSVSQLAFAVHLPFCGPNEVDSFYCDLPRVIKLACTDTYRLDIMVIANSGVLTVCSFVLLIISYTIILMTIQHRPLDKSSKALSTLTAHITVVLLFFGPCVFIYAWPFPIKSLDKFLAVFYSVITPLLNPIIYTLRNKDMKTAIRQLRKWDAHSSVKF

O4F17 [2] = tested on: O4F17; remark: listed apart in the source
Method in brief: as §1
Target sequence in this assay (as listed by the source): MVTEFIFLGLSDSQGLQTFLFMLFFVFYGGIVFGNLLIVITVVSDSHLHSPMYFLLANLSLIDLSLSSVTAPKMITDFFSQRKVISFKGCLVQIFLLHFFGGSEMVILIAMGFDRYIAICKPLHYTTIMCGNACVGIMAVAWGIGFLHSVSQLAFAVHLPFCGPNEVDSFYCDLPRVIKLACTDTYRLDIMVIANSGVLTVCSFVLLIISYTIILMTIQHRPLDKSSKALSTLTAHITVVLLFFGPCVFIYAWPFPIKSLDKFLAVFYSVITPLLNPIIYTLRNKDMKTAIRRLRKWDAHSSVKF

O4F21 F44L = tested on: O4F21 F44L
Chain of O4F21 F44L (as listed by the source, stated change not applied): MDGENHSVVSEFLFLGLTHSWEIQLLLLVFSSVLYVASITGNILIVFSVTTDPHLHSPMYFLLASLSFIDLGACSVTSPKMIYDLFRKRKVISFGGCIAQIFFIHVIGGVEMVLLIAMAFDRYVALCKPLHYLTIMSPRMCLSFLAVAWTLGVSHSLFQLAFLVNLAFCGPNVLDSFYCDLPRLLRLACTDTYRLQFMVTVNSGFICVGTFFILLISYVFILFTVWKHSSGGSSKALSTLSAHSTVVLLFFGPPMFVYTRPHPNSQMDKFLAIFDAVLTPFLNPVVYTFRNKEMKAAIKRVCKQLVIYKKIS
Method in brief: as §1

O51A7 E8D = tested on: O51A7 E8D
Chain of O51A7 E8D (as listed by the source): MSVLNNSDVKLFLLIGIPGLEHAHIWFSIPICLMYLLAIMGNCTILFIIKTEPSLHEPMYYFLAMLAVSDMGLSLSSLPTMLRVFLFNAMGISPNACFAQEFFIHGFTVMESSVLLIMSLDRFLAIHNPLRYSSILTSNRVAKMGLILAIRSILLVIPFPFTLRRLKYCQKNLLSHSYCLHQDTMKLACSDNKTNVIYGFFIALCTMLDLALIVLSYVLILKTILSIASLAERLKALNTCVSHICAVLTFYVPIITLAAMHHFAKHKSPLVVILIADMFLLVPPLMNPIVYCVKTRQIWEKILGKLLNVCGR
Method in brief: as §1

O51B2 C120R C209S P283S = tested on: O51B2 C120R C209S P283S
Method in brief: as §1

O51B4 M147T = tested on: O51B4 M147T
Chain of O51B4 M147T (as listed by the source, stated change not applied): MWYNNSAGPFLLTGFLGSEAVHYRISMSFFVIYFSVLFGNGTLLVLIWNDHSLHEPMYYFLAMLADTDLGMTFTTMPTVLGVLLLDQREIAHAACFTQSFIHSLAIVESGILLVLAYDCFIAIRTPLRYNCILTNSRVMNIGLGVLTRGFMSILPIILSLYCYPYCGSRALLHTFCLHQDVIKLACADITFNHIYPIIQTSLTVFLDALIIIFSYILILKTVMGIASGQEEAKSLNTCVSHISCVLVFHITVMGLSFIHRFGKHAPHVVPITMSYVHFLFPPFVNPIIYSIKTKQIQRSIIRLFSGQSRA
Method in brief: as §1

O51B4 = tested on: O51B4
Chain of O51B4 (as listed by the source): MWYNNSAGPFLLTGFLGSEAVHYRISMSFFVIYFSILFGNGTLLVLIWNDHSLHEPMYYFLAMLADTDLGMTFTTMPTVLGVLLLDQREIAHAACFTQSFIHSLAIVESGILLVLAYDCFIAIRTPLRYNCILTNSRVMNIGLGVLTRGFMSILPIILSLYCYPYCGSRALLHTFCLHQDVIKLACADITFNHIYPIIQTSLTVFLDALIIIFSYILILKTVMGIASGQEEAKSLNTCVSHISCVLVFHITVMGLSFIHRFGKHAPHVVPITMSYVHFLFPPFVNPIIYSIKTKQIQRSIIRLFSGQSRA
Method in brief: as §1

O51B5 G5S I102T P160L = tested on: O51B5 G5S I102T P160L
Method in brief: as §1

Measured: odorant receptor agonist call;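 further: active if original authors judged signal statistically different from baseline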

Chain of O2AK2 S99N (as listed by the source, stated change not applied): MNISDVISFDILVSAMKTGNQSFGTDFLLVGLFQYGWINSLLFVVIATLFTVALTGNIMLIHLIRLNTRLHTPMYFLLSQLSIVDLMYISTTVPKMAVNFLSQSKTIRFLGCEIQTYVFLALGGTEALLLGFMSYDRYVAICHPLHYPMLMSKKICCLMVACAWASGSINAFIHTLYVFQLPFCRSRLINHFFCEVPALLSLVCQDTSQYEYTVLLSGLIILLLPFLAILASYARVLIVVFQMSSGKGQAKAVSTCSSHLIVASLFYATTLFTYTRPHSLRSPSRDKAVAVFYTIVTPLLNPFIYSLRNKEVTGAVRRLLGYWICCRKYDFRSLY

C=CCOC(=O)Cc1ccccc1
inactive: all assays above
